Laboratory results taken from ChEMBL document CHEMBL4219118, “Cathepsin B inhibitors: Further exploration of the nitroxoline core” (Bioorg Med Chem Lett, 2018).

Experiments:
Cathepsin B [1] = target: T1, Cathepsin B (Homo sapiens, UniProt P07858); assay: Inhibition of recombinant human cathepsin B endopeptidase activity assessed as inhibitory constant for enzyme-inhibitor complex using Z-Arg-Arg-AMC as substrate in presence of pH 4.5 acetate buffer by fluorescence assay
In short: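 Recombinant cathepsin B endopeptidase activity assayed with the small substrate Z-Arg-Arg-AMC at pH 4.5. Acidic conditions chosen to shift the enzyme toward the closed (exopeptidase) conformation. Ki reported.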

Cathepsin B [2] = target: T1, Cathepsin B; assay: Inhibition of recombinant human cathepsin B endopeptidase activity assessed as inhibitory constant for enzyme-substrate-inhibitor complex using Z-Arg-Arg-AMC as substrate in presence of pH 6 phosphate buffer by fluorescence assay
Cathepsin B [3] = target: T1, Cathepsin B; assay: Inhibition of recombinant human cathepsin B exopeptidase activity assessed as inhibitory constant for enzyme-substrate-inhibitor complex using Abz-Gly-Ile-Val-Arg-Ala-Lys(Dnp)-OH as substrate in presence of pH 5 acetate buffer by fluorescence assay
Cathepsin B [4] = target: T1, Cathepsin B; assay: Inhibition of recombinant human cathepsin B exopeptidase activity assessed as inhibitory constant for enzyme-inhibitor complex using Abz-Gly-Ile-Val-Arg-Ala-Lys(Dnp)-OH as substrate in presence of pH 5 acetate buffer by fluorescence assay

Measured: Ki

CC1CCN(Cc2cc([N+](=O)[O-])ccc2O)CC1
Not Active: all assays above

CN(CC#N)Cc1cc([N+](=O)[O-])ccc1O
Not Active: all assays above

CN(CC#N)Cc1ccc2c([N+](=O)[O-])ccc(O)c2n1
Not Active: all assays above

Cc1ccc(-c2ccc([N+](=O)[O-])c3cccnc23)s1
Not Active: all assays above

O=[N+]([O-])c1ccc(-c2c(-c3ccc([N+](=O)[O-])c4cccnc34)oc3ccccc23)cc1
Not Active: all assays above

O=[N+]([O-])c1ccc(-c2cc3ccccc3s2)c2ncccc12
Not Active: all assays above

O=C(NCC1CCN(Cc2nc3ccccc3s2)CC1)c1cc([N+](=O)[O-])c2cccnc2c1O
Not Active: all assays above

N#CCN(Cc1ccccc1)Cc1cc([N+](=O)[O-])ccc1O
Not Active: all assays above

COCCN(CC1CCN(Cc2nc3ccccc3o2)CC1)C(=O)c1cc([N+](=O)[O-])c2cccnc2c1O
Not Active: all assays above

N#Cc1ccc([N+](=O)[O-])c2cccnc12
Not Active: all assays above

O=[N+]([O-])c1ccc(Br)c2ncccc12
Not Active: all assays above

CC1CCN(C(=O)c2cc([N+](=O)[O-])ccc2O)CC1
Not Active: all assays above

Cc1ccc2c([N+](=O)[O-])cc([N+](=O)[O-])c(O)c2n1
Not Active: all assays above

O=C(O)c1ccc([N+](=O)[O-])c2cccnc12
Not Active: all assays above

O=C(c1cc([N+](=O)[O-])ccc1O)N1CCCCC1
Not Active: all assays above

N#Cc1ccc(-c2ccc(-c3ccc([N+](=O)[O-])c4cccnc34)o2)cc1
Not Active: all assays above

CC(=O)c1ccc(-c2ccc(-c3ccc([N+](=O)[O-])c4cccnc34)s2)cc1
Not Active: all assays above

N#CCNCc1cc([N+](=O)[O-])ccc1O
Not Active: all assays above

O=[N+]([O-])c1ccc(-c2ccco2)c2ncccc12
Not Active: all assays above

O=[N+]([O-])c1ccc(O)c(CN2CCCCC2)c1
Not Active: all assays above

O=[N+]([O-])c1ccc(-c2ccoc2)c2ncccc12
Not Active: all assays above

O=[N+]([O-])c1cccc(-c2ccc([N+](=O)[O-])c3cccnc23)c1
Not Active: all assays above

Cc1ccc(-c2ccc([N+](=O)[O-])c3cccnc23)cc1
Not Active: all assays above

O=[N+]([O-])c1ccc(-c2cc3ccccc3o2)c2ncccc12
Not Active: all assays above

CC(=O)c1ccc(-c2ccc(-c3ccc([N+](=O)[O-])c4cccnc34)n2C)cc1
Not Active: all assays above

O=C(NCC1CCN(C2Cc3ccccc3C2)CC1)c1cc([N+](=O)[O-])c2cccnc2c1O
Not Active: all assays above

CC(=O)c1ccc(-c2c(-c3ccc([N+](=O)[O-])c4cccnc34)oc3ccccc23)cc1
Not Active: all assays above

Cc1ccc([N+](=O)[O-])c2cccnc12
Not Active: all assays above

O=[N+]([O-])c1ccc(-c2occc2-c2ccc([N+](=O)[O-])c3cccnc23)cc1
Not Active: all assays above

N#CC1(NCc2cc([N+](=O)[O-])ccc2O)CC1
Not Active: all assays above

O=[N+]([O-])c1ccc(-c2ccccc2)c2ncccc12
Not Active: all assays above

N#Cc1ccc(-c2ccc([N+](=O)[O-])c3cccnc23)cc1
Not Active: all assays above

O=[N+]([O-])c1ccc(-c2ccc[nH]2)c2ncccc12
Not Active: all assays above

CN(CC#N)C(=O)c1cc([N+](=O)[O-])ccc1O
Not Active: all assays above

O=[N+]([O-])c1ccc(-c2ccsc2)c2ncccc12
Not Active: all assays above

Cc1cccc(-c2ccc([N+](=O)[O-])c3cccnc23)c1
Not Active: all assays above

O=C(O)c1ccc2c([N+](=O)[O-])cc([N+](=O)[O-])c(O)c2n1
Not Active: all assays above

NC(=O)c1ccc([N+](=O)[O-])c2cccnc12
Not Active: all assays above
